Key:
Assay type in all cases: functional
KM12 = test: Growth inhibition of human KM12 cells assessed as cell growth at 10 uM incubated for 48 hrs by sulforhodamine B assay relative to control; details: KM12, 48 h, read-out: Activity
Procedure, shortened: (§1)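 Run in the standard NCI 60-cell-line screen. Cells were exposed to drug for two days, and the read-out was sulforhodamine B staining. Compound was tested at a single final concentration of 10 µM in every line, and results are reported as growth percent.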

[1] = Growth inhibition of human SW620 cells assessed as cell growth at 10 uM incubated for 48 hrs by sulforhodamine B assay relative to control; details: SW-620, 48 h, read-out: Activity; procedure, shortened: as §1
[2] = Growth inhibition of human SF268 cells assessed as cell growth at 10 uM incubated for 48 hrs by sulforhodamine B assay relative to control; details: SF-268, 48 h, read-out: Activity; procedure, shortened: as §1
[3] = Growth inhibition of human SF295 cells assessed as cell growth at 10 uM incubated for 48 hrs by sulforhodamine B assay relative to control; details: SF-295, 48 h, read-out: Activity; procedure, shortened: as §1
U-251 = test: Growth inhibition of human U251 cells assessed as cell growth at 10 uM incubated for 48 hrs by sulforhodamine B assay relative to control; details: U-251, 48 h, read-out: Activity
Procedure, shortened: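 NCI 60-cell line standard protocol, one-dose screen: single final concentration 10 µM, 2-day drug exposure, sulforhodamine B (SRB) endpoint; read-out is growth percent relative to untreated control.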

[4] = Growth inhibition of human IGROV1 cells assessed as cell growth at 10 uM incubated for 48 hrs by sulforhodamine B assay relative to control; details: IGROV-1, 48 h, read-out: Activity; procedure, shortened: as §1
[5] = Growth inhibition of human OVCAR5 cells assessed as cell growth at 10 uM incubated for 48 hrs by sulforhodamine B assay relative to control; details: OVCAR-5, 48 h, read-out: Activity; procedure, shortened: as §1
786-0 = test: Growth inhibition of human 786-0 cells assessed as cell growth at 10 uM incubated for 48 hrs by sulforhodamine B assay relative to control; details: 786-0, 48 h, read-out: Activity; procedure, shortened: as §1
[6] = Growth inhibition of human PC3 cells assessed as cell growth at 10 uM incubated for 48 hrs by sulforhodamine B assay relative to control; details: PC-3, 48 h, read-out: Activity; procedure, shortened: as §1
MCF7 [7] = test: Growth inhibition of human MCF7 cells assessed as cell growth at 10 uM incubated for 48 hrs by sulforhodamine B assay relative to control; details: MCF7, 48 h, read-out: Activity; procedure, shortened: as §1
[8] = Growth inhibition of human Hs 578T cells assessed as cell growth at 10 uM incubated for 48 hrs by sulforhodamine B assay relative to control; details: read-out: Activity
CCRF-CEM = test: Growth inhibition of human CCRF-CEM cells assessed as cell growth at 10 uM incubated for 48 hrs by sulforhodamine B assay relative to control; details: read-out: Activity
Procedure, shortened: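 Single-dose screen in the NCI 60-cell-line panel at one final concentration of 10 µM. Two-day drug exposure with a sulforhodamine B endpoint. Values are growth percent for each cell line.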

[9] = Growth inhibition of human SF268 cells incubated for 48 hrs by sulforhodamine B assay; details: SF-268, 48 h
Procedure, shortened: (§2)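 NCI 60-cell-line panel, standard protocol. Cells exposed to compound for two days, growth read by sulforhodamine B staining. Tested at five 10-fold dilutions, top concentration 100 µM, to give dose-response curves.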

[10] = Growth inhibition of human SF295 cells incubated for 48 hrs by sulforhodamine B assay; details: SF-295, 48 h; procedure, shortened: as §2
[11] = Growth inhibition of human SF539 cells incubated for 48 hrs by sulforhodamine B assay; details: SF-539, 48 h; procedure, shortened: as §2
[12] = Growth inhibition of human LOXIMVI cells incubated for 48 hrs by sulforhodamine B assay; details: LOX IMVI; procedure, shortened: as §2
Malme-3M = test: Growth inhibition of human MALME-3M cells incubated for 48 hrs by sulforhodamine B assay; procedure, shortened: as §2
MDA-MB-435 = test: Growth inhibition of human MDA-MB-435 cells incubated for 48 hrs by sulforhodamine B assay; details: MDA-MB-435, 48 h; procedure, shortened: as §2
[13] = Growth inhibition of human UACC257 cells incubated for 48 hrs by sulforhodamine B assay; details: UACC-257, 48 h
Procedure, shortened: (§3)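 Tested in the standard NCI 60-cell-line protocol with two-day drug exposure and a sulforhodamine B endpoint. Compounds were first screened at a single final concentration of 10 µM, reported as growth percent. They were then run as five 10-fold dilutions starting from a high concentration of 100 µM to give dose-response curves.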

[14] = Growth inhibition of human OVCAR3 cells incubated for 48 hrs by sulforhodamine B assay; details: OVCAR-3, 48 h; procedure, shortened: as §2
[15] = Growth inhibition of human OVCAR5 cells incubated for 48 hrs by sulforhodamine B assay; details: OVCAR-5, 48 h; procedure, shortened: as §2
SN12C = test: Growth inhibition of human SN12C cells incubated for 48 hrs by sulforhodamine B assay; procedure, shortened: as §3
[16] = Growth inhibition of human DU145 cells incubated for 48 hrs by sulforhodamine B assay; details: DU-145, 48 h; procedure, shortened: as §2
MCF7 [17] = test: Growth inhibition of human MCF7 cells incubated for 48 hrs by sulforhodamine B assay; details: MCF7, 48 h; procedure, shortened: as §2
[18] = Growth inhibition of human Hs 578T cells incubated for 48 hrs by sulforhodamine B assay
T47D = test: Growth inhibition of human T47D cells incubated for 48 hrs by sulforhodamine B assay; procedure, shortened: as §3
NCI-H23 = test: Growth inhibition of human NCI-H23 cells assessed as cell growth at 10 uM incubated for 48 hrs by sulforhodamine B assay relative to control; details: NCI-H23, 48 h, read-out: Activity; procedure, shortened: as §1
[19] = Growth inhibition of human HCT116 cells assessed as cell growth at 10 uM incubated for 48 hrs by sulforhodamine B assay relative to control; details: HCT-116, 48 h, read-out: Activity; procedure, shortened: as §1
[20] = Growth inhibition of human HCT15 cells assessed as cell growth at 10 uM incubated for 48 hrs by sulforhodamine B assay relative to control; details: HCT-15, 48 h, read-out: Activity; procedure, shortened: as §1
[21] = read-out: pLC50 (the source's name) (converted)

CC(C)[C@@]12C[C@@H](NC(=O)CO)[C@@](C)(O1)[C@@H]1CC[C@@H](C)[C@H]1[C@@H]2OC(=O)/C=C/c1ccccc1
growth at 10 µM (KM12): 111%
growth at 10 µM [1]: 109%
growth at 10 µM [2]: 84.4%
growth at 10 µM [3]: 90.6%
growth at 10 µM (U-251): 92.3%
growth at 10 µM [4]: 106%
growth at 10 µM [5]: 93%
growth at 10 µM (786-0): 73.1%
growth at 10 µM [6]: 77.5%
growth at 10 µM (MCF7 [7]): 94.4%
growth at 10 µM [8]: 9%
growth at 10 µM (CCRF-CEM): 99.8%
GI50 [9]: 14.8 µM
LC50 (lethal concentration, 50% net cell kill) [9]: > 50.1 µM
TGI ([9]; read-out: pTGI (converted)): > 50.1 µM
GI50 [10]: 18.6 µM
LC50 (concentration causing 50% net cell kill) [10]: > 50.1 µM
TGI ([10]; read-out: pTGI (converted)): > 50.1 µM
GI50 [11]: 42.7 µM
LC50 [11]: > 50.1 µM
TGI ([11]; read-out: pTGI (converted)): > 50.1 µM
GI50 [12]: 14.5 µM
LC50 [12]: > 50.1 µM
TGI ([12]; read-out: pTGI (converted)): > 50.1 µM
GI50 (Malme-3M): 20.9 µM
LC50 (Malme-3M): > 50.1 µM
TGI (Malme-3M; read-out: pTGI (converted)): > 50.1 µM
GI50 (MDA-MB-435): 18.2 µM
LC50 (MDA-MB-435): > 50.1 µM
TGI (MDA-MB-435; read-out: pTGI (converted)): > 50.1 µM
GI50 [13]: 10.5 µM
CC50 [13, 21]: > 50.1 µM
TGI ([13]; read-out: pTGI (converted)): 45.7 µM
GI50 [14]: 14.8 µM
LC50 [14]: > 50.1 µM
TGI ([14]; read-out: pTGI (converted)): 49 µM
GI50 [15]: 23.4 µM
LC50 [15]: > 50.1 µM
TGI ([15]; read-out: pTGI (converted)): > 50.1 µM
GI50 (SN12C): 10.7 µM
CC50 (SN12C; [21]): > 50.1 µM
TGI (SN12C; read-out: pTGI (converted)): > 50.1 µM
GI50 [16]: 25.1 µM
CC50 [16, 21]: > 50.1 µM
TGI ([16]; read-out: pTGI (converted)): > 50.1 µM
GI50 (MCF7 [17]): 14.5 µM
CC50 (MCF7 [17]; [21]): > 50.1 µM
TGI (MCF7 [17]; read-out: pTGI (converted)): > 50.1 µM
GI50 ([18]; read-out: GI50): 0.832 µM
GI50 ([18]; read-out: pGI50 (converted)): 0.832 µM
CC50 [18, 21]: > 50.1 µM
TGI ([18]; read-out: pTGI (converted)): 3.39 µM
GI50 (T47D): 19.1 µM
CC50 (T47D; [21]): > 50.1 µM
TGI (T47D; read-out: pTGI (converted)): > 50.1 µM
growth at 10 µM (NCI-H23): 81.9%
growth at 10 µM [19]: 85.8%
growth at 10 µM [20]: 108%

— ChEMBL document CHEMBL3804761, “Synthesis of a stable and orally bioavailable englerin analogue” (Bioorg Med Chem Lett, 2016)
